High-throughput results from PubChem.
Shown are actives, neighbours in structure and some others; about 4.1% of the full set was active somewhere.
MrgX1 ag – activates human MrgX1 receptor signaling; MrgX1-HEK293 cells, Fluo-4 calcium fluorescence, agonist mode; active compounds read high; B-score at 10 µM; 310,000 tested, 0.44% active; AID 588627;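 active means calcium response B-score plate-corrected fluorescence ratio at least 3 library SD, with starting fluorescence B-score inside 5 SD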
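Material: MrgX1-expressing HEK293 cells / Dosing: compound as first of three additions / Incubation: overnight seeding, then 1 h dark dye loading / Signal: Fluo-4 NW calcium fluorescence / Evaluation: B-scored fluorescence response ratio / Benchmarks: positive and negative control wells on each plate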
RGS4 block – human RGS4 inhibition | P49798 | HEK293 M3R/RGS4 inducible, Fluo-4 calcium flux; active compounds read high; triggered by carbachol at its EC20 | B-score at 10 µM | 310,000 tested, 0.45% active | AID 463165;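 active means B-score, a plate-corrected calcium signal, over three deviations above library mean, with baseline fluorescence within five deviations of library mean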;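 further: RGS4 expression induced by doxycycline in cells with stable M3 receptor; B-score is computed from the integrated fluorescence ratio over baseline after carbachol; higher B-score means a larger calcium signal and so more RGS4 inhibition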
Target sequence (P49798 whole entry, looked up): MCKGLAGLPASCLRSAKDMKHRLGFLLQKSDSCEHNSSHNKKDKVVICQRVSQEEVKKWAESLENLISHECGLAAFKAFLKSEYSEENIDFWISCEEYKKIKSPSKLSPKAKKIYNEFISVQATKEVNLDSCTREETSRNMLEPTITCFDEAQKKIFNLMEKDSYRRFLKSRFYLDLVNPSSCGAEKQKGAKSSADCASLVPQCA
MrgX1 antagonist – antagonists of human MrgX1 receptor; Q96LB2; MRGX1-HEK293 calcium flux, Fluo-4, BAM8-22 antagonism; active compounds read low; B-score at 10 µM; 310,000 tested, 1.3% active; AID 588676;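 active means calcium-response B-score plate-corrected more than 3 library SD below zero, starting fluorescence within 5 deviations, no agonist response on first addition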;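 further: peak minus trough fluorescence over baseline after final BAM8-22 challenge near maximal dose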
MrgX1 PAM – allosterically activates human MrgX1 receptor signaling. 310,000 tested, 0.63% active. B-score at 10 µM. MrgX1-HEK293, Fluo-4 calcium flux, FDSS; active compounds read high. AID 588675;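 active means plate-corrected calcium response at least 3 library SD above typical, normal starting fluorescence, not activating the receptor alone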;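 further: compound read alongside a low EC10 to EC30 dose of BAM8-22 agonist; peak minus trough fluorescence over baseline measured at the second addition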
Kir21 inh – blocks the mouse Kir2.1 inward-rectifier potassium channel; B-score at 10 µM; 310,000 tested, 0.85% active; HEK293-Kir2.1, FluxOR thallium flux fluorescence; active compounds read low;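 active means fluorescence ratio B-score at or below minus 3 SD of library scores, with starting-brightness B-score within 2 SD, cut at about -4.2 in these data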;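 further: channel flux triggered by added potassium and thallium sulfate stimulus; B-score of peak minus minimum fluorescence over baseline after thallium stimulus; more negative B-score means stronger Kir2.1 block with less thallium influx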
Target sequence (P35561 whole entry, looked up): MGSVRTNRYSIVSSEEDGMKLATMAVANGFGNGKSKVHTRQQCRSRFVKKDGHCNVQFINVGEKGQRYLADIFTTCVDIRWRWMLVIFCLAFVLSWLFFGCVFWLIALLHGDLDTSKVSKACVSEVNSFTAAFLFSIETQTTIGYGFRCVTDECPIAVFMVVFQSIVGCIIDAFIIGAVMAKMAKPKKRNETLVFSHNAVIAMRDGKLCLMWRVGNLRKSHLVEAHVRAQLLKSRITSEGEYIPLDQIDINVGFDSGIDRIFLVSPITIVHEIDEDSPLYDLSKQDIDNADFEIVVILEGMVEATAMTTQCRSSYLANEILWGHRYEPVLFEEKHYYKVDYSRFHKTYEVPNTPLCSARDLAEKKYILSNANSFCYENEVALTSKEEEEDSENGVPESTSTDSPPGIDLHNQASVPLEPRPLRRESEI
RGS4 act – RGS4 potentiation or activation | HEK293 M3R/inducible RGS4, carbachol calcium flux Fluo4; active compounds read low | B-score at 10 µM | 310,000 tested, 0.92% active;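 active means B-score of the integrated calcium signal more than 4 SD below the library mean, with starting fluorescence not abnormally high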;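 further: negative B-score means reduced calcium response which marks RGS4 activation or potentiation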
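test system = HEK293 cells with stable M3R and inducible RGS4 | schedule = recording 10 s baseline at 1 Hz, 100 s post-agonist | technique = Fluo4-AM (2 µM) calcium-flux fluorescence, kinetic read | measure = Agonist-evoked peak-minus-minimum fluorescence over baseline, integrated ratio, B score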
* marks the source's active call; other numbers are inactive results; i = inactive; . = no result given.

SMILES	MrgX1 ag	RGS4 block	MrgX1 antagonist	MrgX1 PAM	Kir21 inh	RGS4 act
COc1ccc(CN2CCN(CCCc3ccccc3)CC2)c(OC)c1	i	i	i	i	-0.84	i
CCOc1ccccc1NC(=S)NC(=O)CCCOc1ccc(Cl)cc1Cl	i	i	i	i	-0.62	-7.3*
CN(C(=O)c1ccccc1F)C(c1ccccc1)c1ccccc1	i	i	i	i	-7.2*	i
N#Cc1cccc(CN2C=NS(=O)(=O)c3ccccc32)c1	i	i	i	i	0.06	i
CC1=NNC(=O)/C1=C\c1cn(-c2ccccc2)nc1-c1cccs1	i	i	-6.5*	i	1	i
C=CCn1c(O)c(N=NC(=S)Nc2ccc(OC)cc2)c2ccccc21	i	i	i	i	-5.3*	i
CCN(CC)CCCNc1ccc(-c2nnc(-c3ccc(OCC(C)C)cc3)o2)cn1	i	i	i	i	-6.5*	i
Cc1ccc(S(=O)(=O)/N=C2\C=C(Nc3cccc(C(=O)O)c3)C(=O)c3ccccc32)cc1	i	i	i	i	1.2	i
CC(C)Oc1ccc(C(=O)NC2(C(F)(F)F)NC(=O)N(CCCc3ccccc3)C2=O)cc1 (centres undefined)	i	i	i	i	0.28	-7.1*
Cn1ncc(Cl)c1C(=O)NCc1ccc2c(c1)OCO2	i	i	i	i	-0.66	i
CC(=O)Nc1ccc(NC(=O)C(C)OC(=O)CCCOc2ccc(Cl)cc2C)cc1 (centres undefined)	i	i	-7.8*	i	-0.67	i
CCN1C(=O)/C(=C/c2cccs2)S/C1=N\S(=O)(=O)c1ccc(C)cc1	i	i	i	i	0.01	i
CCC(C(=O)c1ccc(O)cc1)c1ccccc1 (centres undefined)	i	i	i	i	-5*	i
Cc1cccc(C(=O)c2cn[nH]c2-c2ccccc2O)c1	i	i	i	i	-2.1	i
C=CCn1c(C)cc(C(=O)COC(=O)C2CC(=O)N(Cc3ccccc3)C2)c1C (centres undefined)	i	i	i	i	-0.74	i
CCCC(C)NC(=O)c1nc(-c2ccccc2)n(-c2ccccc2)n1 (centres undefined)	i	.	i	i	.	.
O=C1Nc2ccc(Br)cc2/C1=C/c1ccc(C(=O)O)cc1	i	8*	i	i	1	i
Cc1ccc(Nc2nc(N)nc(CSc3ncccn3)n2)cc1	i	i	i	i	0.16	i
CCN(CC)CCC(=O)N1c2ccccc2Sc2ccc(NC(=O)OC)cc21	i	i	i	i	0.38	i
Cc1cccc(CSc2nnc([C@@H]3CCCN3C(=O)OC(C)(C)C)o2)c1	i	i	i	i	-6*	i
OCCN1CCN(CCCN2c3ccccc3Sc3ccc(C(F)(F)F)cc32)CC1	i	i	i	i	-7.1*	i
COc1ccc(/C=C2\SC(c3ccc(C)cc3)=NC2=O)cc1OC	i	i	i	i	0.19	i
CCN1C(=C(C#N)C#N)C=Cc2cc(C)ccc21	i	i	i	i	-1.1	i
Cc1cc(=O)[nH]c(N/N=C/c2ccc(C)o2)n1	i	i	-6.6*	i	-1.4	i
COc1ccc(C(CNC(=O)C(C)Oc2ccc(Br)cc2)N2CCOCC2)cc1 (centres undefined)	i	i	i	i	-0.46	i
SMILES	MrgX1 ag	RGS4 block	MrgX1 antagonist	MrgX1 PAM	Kir21 inh	RGS4 act
CC(C)NCC(O)c1ccc(O)c(O)c1 (centres undefined)	33*	i	i	i	2	i
C#CCOCCOCCOCCNc1nc(N2CCN(C(=O)CCCCCCCCCCNC(=O)[C@H]([C@@H](C)CC)n3cc(CCCCN=C(N)N)nn3)CC2)nc(N2CCN(C(=O)CCCCCCCCCCNC(=O)[C@H](CCCCN)n3cc(C)nn3)CC2)n1	122*	.	i	i	.	.
CCC(CC)NC(=O)c1ccccc1Oc1ccccc1	i	i	i	i	-6.9*	i
CC1=NOC(=O)/C1=C/c1ccc(-c2ccc(Cl)cc2)o1	46*	.	i	i	.	.
COc1ccc(CC(=O)Nc2cccc(/C(C)=N/NC(=O)C3(C)CC3(Br)Br)c2)cc1 (centres undefined)	i	i	i	i	-0.24	-9.3*
CCCCOc1ccc(Br)cc1CSC(=N)N	.	i	.	.	-7.5*	i
Cn1c(=O)c([N+](=O)[O-])c(NCC(O)c2ccccc2)c2ccccc21 (centres undefined)	i	i	-5.7*	i	-0.33	i
COc1ccc(S(=O)(=O)N2CCN(C(=O)c3cc(-c4ccc(Br)cc4)n[nH]3)CC2)cc1OC	i	i	i	i	-0.74	-7*
COc1ccc(Cc2nc3ccc(C(=O)NCc4ncc(C)[nH]4)cc3o2)cc1OC	i	i	i	i	0.05	i
CCC1=NN(C(=O)c2ccc(Cl)cc2)C(O)(c2ccc(C)cc2)C1 (centres undefined)	i	i	i	7.3*	-0.58	i
CC(=O)C(C(C)=O)c1cc(NS(=O)(=O)c2ccccc2)ccc1NS(=O)(=O)c1ccccc1	i	i	i	13*	-0.14	i
CC(=O)c1ccc(OC(=O)c2ccc(-n3nc(C)cc3C)cc2)cc1	i	i	i	i	0.37	i
CCOC(=O)c1ccc(NC(=O)CCS(=O)(=O)c2cccc3nonc23)cc1	i	i	i	i	0.1	i
CCN(c1ccc(F)cc1)S(=O)(=O)c1cccc2nsnc12	i	i	i	i	-5.5*	i
Cc1nn(-c2ccc(Cl)cc2Cl)c(=O)c2ccccc12	i	i	i	i	-0.42	i
COc1ccccc1N1CCN(C(=O)c2sc3ncnc(N4CCN(c5ccccn5)CC4)c3c2C)CC1	i	i	i	i	0.23	i
FC(F)(F)c1ccc(CSc2nccn2-c2ccccc2)cc1	i	i	i	i	-4.6*	i
Cn1c(=O)c(C(N)=S)cn(-c2ccccc2)c1=O	i	i	i	i	1.1	i
CSCCC(NC(=O)c1ccco1)C(=O)OCc1cc([N+](=O)[O-])cc2c1OCOC2 (centres undefined)	28*	i	i	i	2.2	i
O=C(COC(=O)c1ccc(Cl)s1)c1cc2ccccc2o1	i	i	i	i	-1.8	i
